# Data as given in publication PMC5944575 (Clinical and Translational Science, 2018).
# Legend:
# 5‐LO [1] = settings: cited from earlier work
# 5‐LO [2] = settings: at‐risk patients with CAD ref 15; cited from earlier work
# [3] = Clinical safety and tolerability in healthy subjects; type: in vivo, human; settings: for subjects reporting headache: active drug
# Procedure, shortened: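 Healthy men aged 18–50 (BMI 18–30 kg/m², 50–100 kg), randomized, single-blind, placebo-controlled. SAD: single oral suspension doses of 25–1,200 mg, with sentinel pairs reviewed to 24 h. MAD: 60–600 mg once daily for 10 days. Vital signs, ECG, telemetry, clinical laboratory tests and adverse events were recorded before and after dosing and at follow-up 7–10 days post final dose.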
# Caco‐2 = test: Caco-2 permeability and efflux; type: in vitro ADME
# [4] = Human intestinal Ussing chamber metabolism; type: in vitro ADME; settings: data not shown
# [5] = Pharmacokinetics, single ascending dose; type: in vivo, human; settings: for AUC / CL/F / CLR / t½ / Cmax: geometric mean (%CV); for Tmax: median (range)
# Procedure, shortened: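 Fasted (10 h overnight) healthy men received single oral doses of amorphous suspension, n = 6 per dose. K₂EDTA plasma and pooled urine were assayed by LC-MS/MS with a ¹³C₆-labelled internal standard (validated 1–1,000 nmol/L plasma, 20–20,000 nmol/L urine). Noncompartmental analysis used log-linear trapezoidal AUC extrapolated to infinity; CL/F = dose/AUC; CLR = amount excreted unchanged/AUC.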
# [6] = Human plasma protein binding; type: in vitro ADME
# [7] = Solubility of amorphous and crystalline form; type: physicochemical; settings: amorphous
# [8] = tested on: ex vivo calcium ionophore stimulated LTB4 production in whole blood; set-up: species or system human
# Procedure, shortened: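 Lithium-heparin blood was drawn from dosed subjects 24 h before and just before dosing, then at set times after (SAD to 48 h; MAD daily predose and after last dose). Blood aliquots were stimulated in duplicate with 30 μM calcium ionophore A23187 or DMSO at 37°C, 100 rpm, for 30 min, then stopped on ice with EGTA. LTB₄ in plasma was measured by supported liquid extraction LC-MS/MS, against a baseline of the mean day 1/predose value.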
# [9] = Pharmacokinetics, multiple ascending dose; type: in vivo, human
# Procedure, shortened: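 Amorphous oral suspension was given once daily for 10 days to fasted healthy men (n = 6 per dose), with intensive sampling on days 1 and 10. K₂EDTA plasma and urine were measured by LC-MS/MS with a ¹³C₆-labelled internal standard (validated 1–1,000 nmol/L plasma, 20–20,000 nmol/L urine). Noncompartmental analysis on actual times; CL/F = dose/AUC; CLR = amount excreted unchanged/AUC.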
# [10] = tested on: LTB4 production in human whole blood; test: LTB4 production in human whole blood in vitro; type: cell-based; settings: read-out: IC50, inhibition of LTB4 production
# logD = type: physicochemical; settings: pH 7.4
# [11] = tested on: cytochrome P450 (CYP)3A4 and CYP3A5; test: In vitro metabolism studies; type: in vitro ADME
# [12] = 60 mg OD, day 10, geometric mean (%CV)
# [13] = 180 mg OD, day 1, geometric mean (%CV)
# [14] = 180 mg OD, day 10, geometric mean (%CV)
# [15] = 360 mg OD, day 1, geometric mean (%CV)
# [16] = 360 mg OD, day 10, geometric mean (%CV)
# [17] = 600 mg OD, day 1, geometric mean (%CV)
# [18] = 600 mg OD, day 10, geometric mean (%CV)
smiles,measurement,setting,value
"C[C@H](C#Cc1ccc(Cc2ccc(F)cc2)s1)N(O)C(N)=O [VIA‐2291, Atreleuton]",ex vivo stimulated LTB4 production,5‐LO [1]; patients with ACS ref 13,reduced
same,noncalcified plaque volume,5‐LO [1]; patients with ACS ref 13,reduced
same,left ventricular ejection fraction,"5‐LO [1]; patients with ACS, dose dependent ref 13, 14",improved
CC(c1cc2ccccc2s1)N(O)C(N)=O (centres unmarked) [zileuton],flow‐mediated dilation in the brachial artery,5‐LO [2],improved
same,leukotriene production in blood,5‐LO [2],inhibited
Cc1cc(-c2ccc(C(=O)[C@@H]3CCCC[C@H]3C(=O)Nc3cnn4c3C(=O)NCC4)cc2)n[nH]1 [AZD5718],subjects experiencing an AE on active drug,[3]; MAD study,10 subjects
same,subjects reporting headache,[3]; MAD study,five
same,serious adverse events,"[3]; SAD 25–1,200 mg and MAD 60–600 mg",no serious adverse events
same,safety and tolerability findings,"[3]; SAD and MAD, healthy subjects",No clinically relevant safety and tolerability findings
same,subjects experiencing an AE on active drug,[3]; SAD study,17 subjects
same,subjects reporting headache,[3]; SAD study,three
same,maximal tolerated dose,"[3]; up to 1,200 mg single, 600 mg OD for 10 days",not established
same,Papp,Caco‐2,24 10^−6 cm/s
same,efflux ratio,Caco‐2,7.4
same,metabolism kinetics,[4],saturable metabolism
same,AUC,[5]; 25 mg single dose,376.3 (38.1) nmol*h/L
same,CL/F,[5]; 25 mg single dose,148.8 (38.1) L/h
same,CLR,[5]; 25 mg single dose,0.68 (39.4) L/h
same,t½,[5]; 25 mg single dose,10.3 (51.0) h
same,Tmax,[5]; 25 mg single dose,3.0 (1.0–6.0) h
same,AUC,[5]; 50 mg single dose,727.0 (15.4) nmol*h/L
same,CL/F,[5]; 50 mg single dose,153.9 (15.4) L/h
same,CLR,[5]; 50 mg single dose,0.62 (14.7) L/h
same,Cmax,[5]; 50 mg single dose,81.6 nM
same,t½,[5]; 50 mg single dose,12.5 (33.3) h
same,Tmax,[5]; 50 mg single dose,1.0 (1.0–3.0) h
same,AUC,[5]; 100 mg single dose,"1,441 (45.3) nmol*h/L"
same,CL/F,[5]; 100 mg single dose,155.6 (45.3) L/h
same,CLR,[5]; 100 mg single dose,0.66 (41.0) L/h
same,Cmax,[5]; 100 mg single dose,170 nM
same,t½,[5]; 100 mg single dose,12.7 (35.7) h
same,Tmax,[5]; 100 mg single dose,1.0 (0.5–3.0) h
same,AUC,[5]; 300 mg single dose,"8,462 (20.1) nmol*h/L"
same,CL/F,[5]; 300 mg single dose,79.4 (20.1) L/h
same,CLR,[5]; 300 mg single dose,0.67 (23.7) L/h
same,Cmax,[5]; 300 mg single dose,2360 nM
same,t½,[5]; 300 mg single dose,13.7 (43.9) h
same,Tmax,[5]; 300 mg single dose,1.0 (0.5–1.0) h
same,AUC,[5]; 600 mg single dose,"18,810 (42.1) nmol*h/L"
same,CL/F,[5]; 600 mg single dose,71.5 (42.1) L/h
same,CLR,[5]; 600 mg single dose,0.70 (15.4) L/h
same,Cmax,[5]; 600 mg single dose,5050 nM
same,t½,[5]; 600 mg single dose,11.4 (18.0) h
same,Tmax,[5]; 600 mg single dose,1.0 (1.0–2.0) h
same,AUC,"[5]; 1,200 mg single dose","35,840 (33.8) nmol*h/L"
same,CL/F,"[5]; 1,200 mg single dose",75.0 (33.8) L/h
same,CLR,"[5]; 1,200 mg single dose",0.62 (12.1) L/h
same,Cmax,"[5]; 1,200 mg single dose",6880 nM
same,t½,"[5]; 1,200 mg single dose",10.3 (19.0) h
same,Tmax,"[5]; 1,200 mg single dose",1.5 (1.0–2.0) h
same,relative bioavailability of the crystalline formulation compared with the amorphous formulation,"[5]; SAD, oral suspensions, results not presented",much lower
same,mean terminal half‐life,"[5]; after single dose administration and at steady state, all doses",10 to 12 h
same,dose‐linearity of exposure,"[5]; single and multiple administration, except Ctrough in the MAD",more than dose proportional increase in exposure
same,median Tmax,"[5]; single and multiple dose, amorphous suspension, fasted",~1 h
same,renal clearance as share of total oral clearance,[5]; unchanged drug in urine,~1%
same,human plasma protein binding,[6],95.7%
same,solubility,[7],20 µM
same,LTB4 production inhibition throughout the day,"[8]; MAD, 180, 360, and 600 mg doses, last day of repeated dosing",> 80%
same,mean LTB4 inhibition throughout the whole day,"[8]; SAD, single doses of 300–1,200 mg",> 80%
same,fold lower IC50 for ex vivo stimulated LTB4 inhibition,[8]; compared with both AM103 and VIA2291,~100 fold
same,AUCτ,"[9]; 60 mg OD, day 1, geometric mean (%CV)","1,018 (22.4) nmol*h/L"
same,Tmax,"[9]; 60 mg OD, day 1, median (range)",0.8 (0.5–2.0) h
same,Cmax,"[9]; 60 mg OD, day 1, oral amorphous suspension, N = 6, geometric mean (%CV)",167 nM
same,AUCτ,[9]; [12],"1,386 (27.4) nmol*h/L"
same,CL/F,[9]; [12],96.9 (27.4) L/h
same,CLR,[9]; [12],0.64 (16.0) L/h
same,Cmax,[9]; [12],220 nM
same,t½,[9]; [12],11.6 (6.7) h
same,Tmax,"[9]; 60 mg OD, day 10, median (range)",0.5 (0.5–1.0) h
same,AUCτ,[9]; [13],"3,732 (41.2) nmol*h/L"
same,Cmax,[9]; [13],847 nM
same,Tmax,"[9]; 180 mg OD, day 1, median (range)",1.0 (1.0–1.0) h
same,AUCτ,[9]; [14],"5,128 (46.9) nmol*h/L"
same,CL/F,[9]; [14],78.6 (46.9) L/h
same,CLR,[9]; [14],0.75 (16.0) L/h
same,Cmax,[9]; [14],1240 nM
same,t½,[9]; [14],11.2 (13.0) h
same,Tmax,"[9]; 180 mg OD, day 10, median (range)",1.0 (1.0–1.0) h
same,AUCτ,[9]; [15],"10,350 (28.8) nmol*h/L"
same,Cmax,[9]; [15],2560 nM
same,Tmax,"[9]; 360 mg OD, day 1, median (range)",1.0 (1.0–2.0) h
same,AUCτ,[9]; [16],"12,760 (31.0) nmol*h/L"
same,CL/F,[9]; [16],63.1 (31.0) L/h
same,CLR,[9]; [16],0.99 (5.2) L/h
same,Cmax,[9]; [16],3210 nM
same,t½,[9]; [16],9.1 (10.7) h
same,Tmax,"[9]; 360 mg OD, day 10, median (range)",1.0 (1.0–1.0) h
same,AUCτ,[9]; [17],"16,290 (48.6) nmol*h/L"
same,Cmax,[9]; [17],4930 nM
same,Tmax,"[9]; 600 mg OD, day 1, median (range)",1.0 (1.0–1.0) h
same,AUCτ,[9]; [18],"23,170 (47.4) nmol*h/L"
same,CL/F,[9]; [18],58.0 (47.4) L/h
same,CLR,[9]; [18],0.72 (23.3) L/h
same,Cmax,[9]; [18],5690 nM
same,t½,[9]; [18],9.9 (29.2) h
same,Tmax,"[9]; 600 mg OD, day 10, median (range)",1.5 (1.0–3.0) h
same,accumulation on repeated dosing,"[9]; Ctrough, once daily dosing",small accumulation
same,time to steady state,"[9]; repeated once daily dosing, Ctrough, visual inspection",~3 days
same,IC50,[10],39 nM
same,logD,logD,2.9
same,CYP‐isoforms involved in the metabolism,[11],(CYP)3A4 and CYP3A5
